Source: publication PMC2671235 (Biochemistry, 2009)
“Also recorded” adds a separate entry of the source. Read-outs that look alike come from different tables or passages of the source. Ends that are not written are not given here.

How the values were obtained:
S100A10 [1] = target: T1, S100A10 (Homo sapiens, UniProt P60903); experiment: ITC of AnII binding to S100A10
Procedure, shortened: (§1)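 Isothermal titration calorimetry in 20 mM Tris, 0.2 mM EDTA, 1 mM TCEP, pH 7.5. S100A10 was run with 5 mM calcium or without calcium; Ca2+-S100A11 was run with or without 100 mM NaCl. Protein and peptide were co-dialysed at 4°C. Screens injected 2 μL of about 0.75 mM peptide into about 20–25 μM protein at 10 and 25°C, continuing to saturation when heat appeared. Integrated heats were fit to two sequential sites per dimer, over five temperatures. ΔCp was taken from the slope of ΔHcal against temperature.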

S100A11 [2] = target: T2, S100A11 (Homo sapiens, UniProt P31949); experiment: ITC of AnII binding to Ca2+-S100A11
T2 sequence (P31949 1-105): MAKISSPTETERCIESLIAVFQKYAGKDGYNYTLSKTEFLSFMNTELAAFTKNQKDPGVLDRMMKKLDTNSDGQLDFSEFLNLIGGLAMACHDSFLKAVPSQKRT
Procedure, shortened: as §1

[3] = Far-UV CD of free peptides; type: physicochemical; details: TFE up to 60%, with or without calcium
Procedure, shortened: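 Peptides were run at […] in 20 mM Tris, 3 mM DTT, 0.2 mM EDTA, pH 7.5, without or with 5 mM calcium. TFE was added up to 60% final. Buffer-corrected ellipticity was converted to mean residue ellipticity. Fraction helicity was taken from [Θ]222 against temperature-dependent fully coiled and fully helical reference values.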

S100A11 [4] = target: T2, S100A11; experiment: Far-UV CD difference spectra, peptide with S100A11; type: binding; details: for fractional helicity upon binding: far-UV CD difference spectra, 10 μM protein, 50 μM peptide, 5 mM calcium; for coil-to-helix transition upon binding: far-UV CD, Ca2+-S100A11
Procedure, shortened: (§2)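 Recombinant S100 protein expressed in E. coli BL21(DE3), purified by phenyl-Sepharose and Sephadex G-75; S100A10 eluted in 8 M urea and refolded by dialysis. Far-UV CD recorded 250–200 nm on 10 μM protein plus 50 μM peptide in binding buffer with 5 mM calcium. Difference spectrum: complex minus free peptide minus free protein, converted to mean residue ellipticity assuming saturated sites. Fraction helicity derived from [Θ]222 against temperature-dependent coil and helix reference values.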

S100A10 [5] = target: T1, S100A10; experiment: Far-UV CD difference spectra, AnII with S100A10; type: binding
Procedure, shortened: as §2

[6] = Analytical equilibrium ultracentrifugation; type: physicochemical; details: 4°C, 35,000 rpm, 20 mM Tris, 1 mM TCEP, 0.2 mM EDTA, pH 7.5, absence or presence of 5 mM calcium; single species fit
Procedure, shortened: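 Peptides were N-terminally acetylated; AnII carried an added C-terminal Tyr. Concentrations came from ε280 of 5,500 (AnI) and 1,490 (AnII) M−1 cm−1. Radial distributions were fitted to a single-species equilibrium equation using partial specific volumes of 0.748 (AnI) and 0.745 (AnII) cm3/g.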

[7] = tested on: sixteen members of S100 protein family; experiment: Screen of peptides against S100 family; type: binding, human; details: S100 proteins other than the partners found (S100A6, S100A10, S100A11)
S100A10 [8] = details: literature; ref [15]; cited from earlier work
S100A11 [9] = details: cited from earlier work
Ca2+-S100P = details: ref [25], cited from earlier work
calmodulin [10] = details: ref [27]; cited from earlier work
S100A11 [11] = target: T2, S100A11; experiment: Trp fluorescence titration of AnI with S100A11; type: binding
Procedure, shortened: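 Intrinsic Trp emission of 2 μM peptide, excited at 295 nm and read at 305–400 nm. Protein was added stepwise in 1.2 μM increments to 10 μM, a final 5:1 protein:peptide ratio. Emission intensity and maximum were followed. Kd came from fitting the intensity change against protein concentration to a model with two identical sites per dimer.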

S100A6 [12] = target: T3, S100A6 (Homo sapiens, UniProt P06703); experiment: Trp fluorescence titration of AnI with S100A6; type: binding
[13] = tested on: S100 protein family members (S100A1-S100A13, S100B, S100P, S100Z); experiment: Trp fluorescence screen of AnI against other S100 proteins; type: binding, human; details: any S100 protein other than S100A11 and S100A6; protein:peptide ratio up to 5:1
Procedure, shortened: (§3)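 This screen used a thermostated cell, 295 nm excitation, and emission scanned over 305–400 nm. Concentrated protein in assay buffer was added stepwise to 2 μM AnI, up to 10 μM protein (5:1). For Trp-containing S100A1, A3, A8, A9 and A13, AnI was instead added to 2 μM protein up to 5:1 peptide:protein, and protein-only spectra were subtracted.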

calmodulin [14] = experiment: Trp fluorescence screen of AnI against calmodulin; type: binding; details: protein:peptide ratio up to 5:1
Procedure, shortened: as §3

S100A11 [15] = target: T2, S100A11; experiment: ITC of AnI binding to Ca2+-S100A11
Procedure, shortened: (§4)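 VP-ITC in 20 mM Tris, 0.2 mM EDTA, 1 mM TCEP, pH 7.5 with 5 mM calcium. Protein and peptide were co-dialysed with three buffer changes at 4°C. Because of its limited solubility, the AnI peptide was placed in the cell and the S100 protein titrated from the syringe. Runs were done at five temperatures (15–35°C). Integrated injection heats were fitted to a two identical non-interacting sites per dimer model.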

S100A6 [16] = target: T3, S100A6; experiment: ITC of AnI binding to Ca2+-S100A6; details: different temperatures, relative to free energy of binding
Procedure, shortened: as §4

S100A6 [17] = target: T3, S100A6; experiment: Far-UV CD difference spectra, AnI with S100A6; type: binding
S100A6-Y84S = experiment: Far-UV CD difference spectra, AnI with S100A6-Y84S; type: binding, human; details: 5 mM calcium
Procedure, shortened: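 Spectra of 10 μM protein with 50 μM AnI in 5 mM calcium binding buffer were recorded at 250–200 nm. The difference spectrum was complex minus free peptide minus free protein, converted to mean residue ellipticity assuming saturated sites.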

[18] = tested on: S100A6 variants (Y73F, Y84S, Y73F/Y84S); experiment: Binding affinity of AnI for substituted S100A6 variants; set-up: species or system human; details: data not shown
[19] = Trp fluorescence emission of free AnI; type: physicochemical; details: free AnI in solution, excitation 295 nm, emission 305-400 nm, pH 7.5
[20] = ITC screen and calcium dependence
[21] = slope of ΔHcal vs temperature, ITC at 5 temperatures
[22] = literature, AnII labeled with Prodan in that study, ref [15]
[23] = 5 mM calcium, pH 7.5, excitation 295 nm

T1 sequence (P60903 whole entry): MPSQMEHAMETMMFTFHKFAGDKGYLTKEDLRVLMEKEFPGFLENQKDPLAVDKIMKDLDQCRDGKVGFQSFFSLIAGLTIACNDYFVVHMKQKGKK

Ac-STVHEILSKLSLEGY [AnII]
effect of calcium on ITC binding (S100A10 [1]; 5 mM calcium compared with absence of calcium): very similar to the data obtained in the absence of calcium
binding (S100A10 [1]; [20]): the binding is independent of calcium; also recorded: AnII has been found to bind S100A10
enthalpy of binding (sign/size) (S100A10 [1]; ITC, total enthalpy from both binding sites, entire temperature range): large and negative; also recorded: exothermic
ΔCp,exp (S100A10 [1]; [21]): −2.4±0.3 kJ/(mol·K)
effect of ionic strength on thermodynamics of binding (S100A11 [2]; 100 mM NaCl): did not have any effect on the thermodynamics of binding
enthalpy of binding (sign/size) (S100A11 [2]; ITC): endothermic but small relative to the Gibbs energy of binding
binding (S100A11 [2]; [20]): this binding to S100A11 is also modulated by calcium; also recorded: AnII has been found to bind S100A10 and Ca^2+-S100A11
ΔCp,exp (S100A11 [2]; [21]): −1.1±0.2 kJ/(mol·K)
secondary structure in TFE [3]: far-UV CD spectra characteristic of helices
fractional helicity upon binding (S100A11 [4]): 0.57
coil-to-helix transition upon binding (S100A11 [4]): undergo a coil-to-helix transition upon binding
helicity when bound (S100A10 [5]; compared to AnII bound to S100A11): AnII becomes more helical when bound to S100A10 compared to when it is bound to S100A11
coil-to-helix transition upon binding (S100A10 [5]; far-UV CD, S100A10): undergo a coil-to-helix transition upon binding
molecular mass in solution (oligomeric state) [6]: 1.9 ± 0.16 kDa
binding to the other S100 proteins [7]: bind to only these S100 proteins and not the others
binding (S100A10 [8]): S100A10 binds AnII but not AnI
binding (S100A11 [9]; NMR spectroscopy, ref [16]): AnII can interact with Ca^2+-S100A11
binding (S100A11 [9]; [22]): S100A11 binds AnI but not AnII

melittin: peptide with the ability to bind both S100P and calmodulin
ΔCp (Ca2+-S100P; melittin binding to Ca2+-S100P): −2.5±0.5 kJ/(mol·K)
binding (Ca2+-S100P): has the ability to bind both S100P
binding (calmodulin [10]): has the ability to bind both S100P ([25]) and calmodulin

Ac-AMVSEFLKQAWFIE [AnI]
Kd (S100A11 [11]): 5 ± 1 µM
fluorescence emission maximum wavelength of AnI in presence of Ca2+-S100A11 (S100A11 [11]; [23]): 350 nm
change in Trp emission spectra without calcium (S100A11 [11]; S100A11 in the absence of calcium): very little change in the emission spectra
binding (S100A11 [11]; Trp fluorescence screen, Ca2+-S100A11): AnI has been found to bind Ca^2+-S100A6 and Ca^2+-S100A11
fluorescence emission maximum wavelength of AnI upon addition of Ca2+-S100A6 (S100A6 [12]; [23]): 352 nm
change in Trp fluorescence without calcium (S100A6 [12]; S100A6 in the absence of calcium): No changes in Trp-fluorescence
binding (S100A6 [12]; Trp fluorescence screen, Ca2+-S100A6): AnI has been found to bind Ca^2+-S100A6
change in Trp fluorescence (emission maximum or intensity) in screen [13]: did not show changes in Trp fluorescence
change in Trp fluorescence / binding in screen (calmodulin [14]): did not show changes in Trp fluorescence; also recorded: Neither peptide was found to bind to calmodulin
Kd (S100A11 [15]): 5 ± 2 µM
temperature dependence of dissociation constant (S100A11 [15]; ITC, 15-35°C): does not depend significantly on temperature
enthalpy of binding ΔHcal at 15°C (S100A11 [15]; ITC, 15°C, 5 mM calcium): -0.96 kcal/mol
enthalpy of binding ΔHcal at 35°C (S100A11 [15]; ITC, 35°C, 5 mM calcium): -7.17 kcal/mol
free energy of binding ΔG=−RTln(Kd) (S100A11 [15]; per binding site, from ITC Kd): ≈ 30 kJ/mol; also recorded: ≈ 26 kJ/mol
ΔCp,exp (S100A11 [15]; slope of ΔHcal vs temperature, ITC 15-35°C, 5 mM calcium): −1.3±0.2 kJ/(mol·K)
enthalpy of binding (sign/size) (S100A6 [16]): either negative or positive but small relative to the free energy of binding
secondary structure in TFE [3]: far-UV CD spectra characteristic of helices
fractional helicity upon binding (S100A11 [4]): 0.59
coil-to-helix transition upon binding (S100A11 [4]): undergo a coil-to-helix transition upon binding
far-UV CD difference spectrum (S100A6 [17]; AnI with Ca2+-S100A6 wild type, 10 μM protein, 50 μM AnI, 5 mM calcium): A noted lower elipticity
coil-to-helix transition upon binding (S100A6 [17]; far-UV CD, Ca2+-S100A6): undergo a coil-to-helix transition upon binding
far-UV CD difference spectrum (S100A6-Y84S): the difference spectrum for the Y84S variant has a similar spectrum to that of the wild type
effect of S100A6 substitutions on binding affinity [18]: the substitutions do not have a significant effect on the binding affinity
molecular mass in solution (oligomeric state) [6]: 1.9 ± 0.07 kDa
fluorescence emission maximum wavelength of free AnI [19]: approximately 359 nm
binding to the other S100 proteins [7]: bind to only these S100 proteins and not the others
binding (S100A10 [8]): S100A10 binds AnII but not AnI
binding (S100A11 [9]; [22]): S100A11 binds AnI but not AnII
